Assay results reported in paper PMC3149845 (The Journal of neuroscience : the official journal of the …, 2011).
“Also recorded” adds a separate entry of the source. Where two headings read alike, the source gives them in different places. Peptide text beside a SMILES is read from it.

Legend:
hTas1R2:I67S+hTas1R3 = hTas1R2:I67S+hTas1R3 (Homo sapiens, UniProt Q8TE23, I67S); assay: Ca2+ mobilization, mutated human receptor; type: cell-based; conditions: aspartame 10mM, neotame 1mM, sucralose 2 mM; compared with hTas1R2/hTas1R3
Procedure, shortened: (§1)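 HEK293E cells grown at 37°C in Opti-MEM with 5% FBS and seeded at 50,000/well. Cells co-lipofected with Tas1R plasmids and Gα16-gust44 (0.06 μg each per well); medium changed at 20 h, assayed 24 h later. Cells loaded 1 h with Fluo-4 AM in HEPES-buffered HBSS. Tastant added at 30 s; fluorescence (ex 488/em 525 nm) read every 2 s for 150 s more. ΔF/F normalised to human receptor maximal sucralose response; mean ± SEM, three independent experiments.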

hTas1R2:D142E+hTas1R3 = hTas1R2:D142E+hTas1R3 (Homo sapiens, UniProt Q8TE23, D142E); assay: Ca2+ mobilization, mutated human receptor; type: cell-based; conditions: aspartame 10mM, neotame 1mM, sucralose 2 mM; compared with hTas1R2/hTas1R3
Procedure, shortened: as §1

[1] = target: T1, hTas1R2:I67S/D142E+hTas1R3 (Homo sapiens, UniProt Q8TE23, D142E/I67S); assay: Ca2+ mobilization, mutated human receptor; type: cell-based; conditions: for calcium response to sweetener: aspartame 10mM, neotame 1mM, sucralose 2 mM, compared with hTas1R2/hTas1R3; for response in dose-response experiment: versus hTas1R2+hTas1R3
T1 sequence (Q8TE23 20-839 I67S/D142E): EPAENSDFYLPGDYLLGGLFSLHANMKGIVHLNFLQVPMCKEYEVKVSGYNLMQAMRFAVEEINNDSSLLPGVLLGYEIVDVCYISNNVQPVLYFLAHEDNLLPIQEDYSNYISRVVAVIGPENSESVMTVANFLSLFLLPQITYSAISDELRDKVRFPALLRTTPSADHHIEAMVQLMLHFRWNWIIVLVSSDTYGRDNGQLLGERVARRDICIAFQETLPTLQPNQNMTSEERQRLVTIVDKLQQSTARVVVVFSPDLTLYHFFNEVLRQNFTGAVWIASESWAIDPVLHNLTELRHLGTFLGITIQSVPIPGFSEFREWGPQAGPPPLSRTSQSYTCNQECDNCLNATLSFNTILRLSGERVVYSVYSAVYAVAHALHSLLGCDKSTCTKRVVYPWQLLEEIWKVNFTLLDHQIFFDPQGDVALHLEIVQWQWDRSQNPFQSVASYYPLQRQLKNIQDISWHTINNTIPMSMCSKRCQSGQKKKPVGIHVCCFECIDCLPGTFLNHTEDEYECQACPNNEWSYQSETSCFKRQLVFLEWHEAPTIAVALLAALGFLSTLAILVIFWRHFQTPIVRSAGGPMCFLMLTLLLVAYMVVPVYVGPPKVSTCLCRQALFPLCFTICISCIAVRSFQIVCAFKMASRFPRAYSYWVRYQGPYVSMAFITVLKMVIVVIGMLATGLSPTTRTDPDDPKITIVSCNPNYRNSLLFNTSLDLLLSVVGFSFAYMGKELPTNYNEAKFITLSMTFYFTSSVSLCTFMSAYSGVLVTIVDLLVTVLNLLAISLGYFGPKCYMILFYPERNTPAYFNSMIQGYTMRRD
T1 sequence (Q7RTX0 21-852 partner): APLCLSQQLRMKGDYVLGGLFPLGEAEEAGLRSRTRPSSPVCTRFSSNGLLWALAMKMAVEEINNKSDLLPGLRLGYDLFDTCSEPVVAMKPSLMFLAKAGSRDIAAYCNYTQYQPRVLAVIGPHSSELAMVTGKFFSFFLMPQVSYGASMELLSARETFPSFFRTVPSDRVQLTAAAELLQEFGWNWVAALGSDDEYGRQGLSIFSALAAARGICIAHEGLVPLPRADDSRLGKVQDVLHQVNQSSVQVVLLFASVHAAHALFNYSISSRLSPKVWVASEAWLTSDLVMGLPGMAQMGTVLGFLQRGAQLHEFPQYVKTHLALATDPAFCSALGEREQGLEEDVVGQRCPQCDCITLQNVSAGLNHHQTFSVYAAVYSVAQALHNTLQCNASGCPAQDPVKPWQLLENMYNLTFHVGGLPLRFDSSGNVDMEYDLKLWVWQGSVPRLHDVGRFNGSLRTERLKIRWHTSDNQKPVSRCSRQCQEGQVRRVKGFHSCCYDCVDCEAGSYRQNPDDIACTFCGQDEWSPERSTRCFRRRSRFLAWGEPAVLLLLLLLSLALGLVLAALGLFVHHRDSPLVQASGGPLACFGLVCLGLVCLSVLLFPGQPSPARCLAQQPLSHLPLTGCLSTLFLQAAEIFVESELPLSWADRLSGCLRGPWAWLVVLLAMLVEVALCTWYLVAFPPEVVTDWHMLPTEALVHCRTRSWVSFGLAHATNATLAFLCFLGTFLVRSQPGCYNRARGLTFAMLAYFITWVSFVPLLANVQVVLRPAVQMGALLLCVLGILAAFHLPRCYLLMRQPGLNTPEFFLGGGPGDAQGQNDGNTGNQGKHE

[2] = target: smTas1R2:T40S/L66V/S67I/E142D+smTas1R3 (Saimiri sciureus, UniProt A3QP08, E142D/L66V/S67I/T40S); assay: Ca2+ mobilization, mutated squirrel monkey receptor; type: cell-based, squirrel monkey (Saimiri sciureus); conditions: aspartame 10mM, neotame 1mM, sucralose 2 mM; compared with smTas1R2/smTas1R3
[3] = target: smTas1R2:T40S/S67I/E142D+smTas1R3 (Saimiri sciureus, UniProt A3QP08, E142D/S67I/T40S); assay: as above; type: cell-based, squirrel monkey (Saimiri sciureus); conditions: for calcium response to sweetener: aspartame 10mM, neotame 1mM, sucralose 2 mM, compared with smTas1R2/smTas1R3; for response in dose-response experiment: versus smTas1R2+smTas1R3; for Bottom (B) of sigmoid dose-response fit / Top (T) of sigmoid dose-response fit: ΔF/F normalized to maximum response of hTas1R2/hTas1R3 to neotame
[4] = target: smTas1R2:T40S/E142D+smTas1R3 (Saimiri sciureus, UniProt A3QP08, E142D/T40S); assay: as above; type: cell-based, squirrel monkey (Saimiri sciureus); conditions: for response in dose-response experiment: versus smTas1R2+smTas1R3
[5] = target: smTas1R2:T40S/S67I+smTas1R3 (Saimiri sciureus, UniProt A3QP08, S67I/T40S); assay: as above; type: cell-based, squirrel monkey (Saimiri sciureus); conditions: aspartame 10mM, neotame 1mM, sucralose 2 mM
[6] = target: smTas1R2:S67I/E142D+smTas1R3 (Saimiri sciureus, UniProt A3QP08, E142D/S67I); assay: as above; type: cell-based, squirrel monkey (Saimiri sciureus); conditions: for response in dose-response experiment: versus smTas1R2+smTas1R3; for Bottom (B) of sigmoid dose-response fit / Top (T) of sigmoid dose-response fit: ΔF/F normalized to maximum response of hTas1R2/hTas1R3 to neotame
[7] = cited from earlier work
[8] = ΔF/F normalized to maximum response of hTas1R2/hTas1R3 to neotame
[9] = HEK293E cells with Gα16-gust44, dose-response, calcium mobilization

Chain of smTas1R2:S67I/E142D+smTas1R3 (A3QP08 20-834 S67I/E142D): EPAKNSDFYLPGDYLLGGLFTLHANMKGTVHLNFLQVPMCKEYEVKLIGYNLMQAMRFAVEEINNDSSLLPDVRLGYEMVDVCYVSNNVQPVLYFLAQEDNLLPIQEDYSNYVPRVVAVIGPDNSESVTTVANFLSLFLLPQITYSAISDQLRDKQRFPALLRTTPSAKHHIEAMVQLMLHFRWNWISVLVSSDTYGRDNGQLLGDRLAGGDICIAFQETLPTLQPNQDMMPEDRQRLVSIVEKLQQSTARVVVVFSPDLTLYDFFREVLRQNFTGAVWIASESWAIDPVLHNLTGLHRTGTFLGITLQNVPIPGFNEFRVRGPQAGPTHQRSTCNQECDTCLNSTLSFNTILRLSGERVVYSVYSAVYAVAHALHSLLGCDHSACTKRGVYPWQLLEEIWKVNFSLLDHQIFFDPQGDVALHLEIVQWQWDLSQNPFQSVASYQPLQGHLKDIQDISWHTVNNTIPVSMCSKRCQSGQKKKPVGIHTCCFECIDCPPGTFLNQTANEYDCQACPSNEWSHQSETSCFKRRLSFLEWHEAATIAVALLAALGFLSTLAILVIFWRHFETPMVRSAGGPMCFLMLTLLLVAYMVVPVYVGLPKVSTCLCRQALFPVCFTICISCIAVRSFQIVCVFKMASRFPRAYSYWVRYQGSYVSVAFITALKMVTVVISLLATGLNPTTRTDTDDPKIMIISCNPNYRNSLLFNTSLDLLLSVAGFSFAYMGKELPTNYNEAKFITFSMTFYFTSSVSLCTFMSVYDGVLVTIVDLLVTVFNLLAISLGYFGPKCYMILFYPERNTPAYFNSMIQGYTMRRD
Chain of smTas1R2:T40S/S67I/E142D+smTas1R3 (A3QP08 20-834 T40S/S67I/E142D): as the sequence (A3QP08 20-834 S67I/E142D) above, with T21S counted along it
Chain of hTas1R2:D142E+hTas1R3 (Q8TE23 20-839 D142E, one chain of several): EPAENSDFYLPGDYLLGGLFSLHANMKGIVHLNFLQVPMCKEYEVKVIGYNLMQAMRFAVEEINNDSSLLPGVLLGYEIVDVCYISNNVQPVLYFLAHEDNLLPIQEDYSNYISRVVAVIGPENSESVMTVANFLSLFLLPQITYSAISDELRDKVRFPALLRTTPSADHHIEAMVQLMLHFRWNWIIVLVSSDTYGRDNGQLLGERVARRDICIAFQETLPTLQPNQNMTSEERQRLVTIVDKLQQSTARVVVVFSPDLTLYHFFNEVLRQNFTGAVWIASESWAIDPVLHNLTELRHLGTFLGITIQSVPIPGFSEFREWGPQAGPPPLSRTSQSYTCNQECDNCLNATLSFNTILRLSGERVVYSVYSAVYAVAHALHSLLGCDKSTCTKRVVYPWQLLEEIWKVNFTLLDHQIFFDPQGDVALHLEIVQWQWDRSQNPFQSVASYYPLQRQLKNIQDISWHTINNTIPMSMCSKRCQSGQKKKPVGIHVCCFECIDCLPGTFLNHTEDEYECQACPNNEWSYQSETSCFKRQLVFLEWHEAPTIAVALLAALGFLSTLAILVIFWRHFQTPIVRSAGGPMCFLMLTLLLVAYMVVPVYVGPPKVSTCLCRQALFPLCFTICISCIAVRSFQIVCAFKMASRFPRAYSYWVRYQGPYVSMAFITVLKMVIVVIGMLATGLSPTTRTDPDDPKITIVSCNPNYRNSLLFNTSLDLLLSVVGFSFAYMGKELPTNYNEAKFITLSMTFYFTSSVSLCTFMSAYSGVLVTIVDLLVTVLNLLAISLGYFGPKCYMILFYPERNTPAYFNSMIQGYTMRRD
Chain of smTas1R2:T40S/E142D+smTas1R3 (A3QP08 20-834 T40S/E142D): as the sequence (A3QP08 20-834 S67I/E142D) above, with T21S, I48S counted along it
Chain of smTas1R2:T40S/L66V/S67I/E142D+smTas1R3 (A3QP08 20-834 T40S/L66V/S67I/E142D): as the sequence (A3QP08 20-834 S67I/E142D) above, with T21S, L47V counted along it
Chain of smTas1R2:T40S/S67I+smTas1R3 (A3QP08 20-834 T40S/S67I): as the sequence (A3QP08 20-834 S67I/E142D) above, with T21S, D123E counted along it
Chain of hTas1R2:I67S+hTas1R3 (Q8TE23 20-839 I67S, one chain of several): as the sequence (Q8TE23 20-839 D142E, one chain of several) above, with I48S, E123D counted along it

Structure (SMILES) | calcium response to sweetener (hTas1R2:I67S+hTas1R3) | calcium response to sweetener (hTas1R2:D142E+hTas1R3) | calcium response to sweetener [1] | response in dose-response experiment ([1]; dose-response) | calcium response to sweetener [2] | calcium response to sweetener [3] | response in dose-response experiment ([3]; dose-response) | Bottom (B) of sigmoid dose-response fit [3] | Top (T) of sigmoid dose-response fit [3] | response in dose-response experiment ([4]; dose-response) | Top (T) of sigmoid dose-response fit [4, 8] | calcium response to sweetener [5] | response in dose-response experiment ([6]; dose-response) | Bottom (B) of sigmoid dose-response fit [6] | Top (T) of sigmoid dose-response fit [6] | further results
COC(=O)[C@H](Cc1ccccc1)NC(=O)[C@@H](N)CC(=O)O [aspartame, L-α-aspartly-L-phenylalanine methyl ester] (H-Asp-Phe-OMe) | mild phenotype | almost abolished; also recorded: abolishes the activity | abolition | no responses | significant responses | significant responses | good response | −2.882 | 32.61 | good response | 42.4 | no response | good response | −0.6682 | 26.17 | EC50 [3]: 1200 µM; EC50 [4]: 1400 µM; Bottom (B) of sigmoid dose-response fit [4, 8]: −3.314; EC50 [6]: 5600 µM; sweet potency relative to sucrose ([7]; ref Meguro et al., 2000): 200 times
COC(=O)[C@H](Cc1ccccc1)NC(=O)[C@H](CC(=O)O)NCCC(C)(C)C [neotame] | slightly reduced response | significantly decreased | significant reduction | weaker responses | significant responses | significant responses | good responses | −4.671 | 51.73 | good responses | 69.46 | no response | good responses | −5.754 | 56.59 | EC50 [1, 9]: 4700 µM; Bottom (B) of sigmoid dose-response fit [1, 8]: −1.772; Top (T) of sigmoid dose-response fit [1, 8]: 51.81; EC50 [3, 9]: 280 µM; EC50 [4, 9]: 2100 µM; EC50 [6, 9]: 1000 µM; sweetness relative to aspartame ([7]; ref Garbow et al., 2001): about 40 times
